Assay results published in ChEMBL document CHEMBL1140994, “Ranking the selectivity of PubChem screening hits by activity-based protein profiling: MMP13 as a case study” (Bioorg Med Chem, 2009).
pIC50: −log10 of the molar value. The source made the active and inactive calls. The calls are words filed in the database; no cut-off is given here.

Key:
[1] = target: Stromelysin-1 (Homo sapiens) (UniProt P08254); assay: Inhibition of human recombinant MMP3 at 200 uM by HxBPyne probe-based competitive activity based protein profiling assay in presence of 5 uM HxBpane competitor
Procedure, shortened: (§1)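 Recombinant enzyme at 0.5 μM final in mouse liver soluble proteome (1 mg protein/mL in PBS). HxBPyne probe cocktail 0.5 μM total final, with inhibitor 200 μM or DMSO. Preincubated 30 min on ice, then UV 365 nm for 1 h on ice. Rhodamine-azide click chemistry, 1 h RT in dark. SDS-PAGE with in-gel fluorescence; band intensity given as % of DMSO control.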

[2] = target: Matrix metalloproteinase-24 (Homo sapiens) (UniProt Q9Y5R2); assay: Inhibition of human recombinant MMP24 at 200 uM by HxBPyne probe-based competitive activity based protein profiling assay in presence of 5 uM HxBpane competitor; procedure, shortened: as §1
[3] = target: Matrix metalloproteinase-16 (Homo sapiens) (UniProt P51512); assay: Inhibition of human recombinant MMP16 at 200 uM by HxBPyne probe-based competitive activity based protein profiling assay in presence of 5 uM HxBpane competitor; procedure, shortened: as §1
[4] = target: T1, Matrix metalloproteinase-9 (Homo sapiens, UniProt P14780); assay: Inhibition of human recombinant MMP9 by fluorogenic substrate assay
Procedure, shortened: (§2)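 Enzyme (MMP8 6 nM, MMP9 2 nM, MMP13 1.5 nM final) preincubated with inhibitor 30 min in 50 mM HEPES pH 7.5, 10 mM CaCl2, 0.05% Brij-35, at RT. Mca-PLGL-Dpa-AR-NH2 added at 5 μM; fluorescence (ex 328/em 393 nm) read each minute for 10 min. Initial rates by linear least squares; IC50 from variable-slope sigmoidal fit. Triplicate; mean with 95% CI.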

[5] = target: A disintegrin and metalloproteinase with thrombospondin motifs 4 (Homo sapiens) (UniProt O75173); assay: Inhibition of human recombinant ADAMTS4 at 200 uM by HxBP-Rh probe-based competitive activity based protein profiling assay in presence of 200 uM HxBP-alkyne
Procedure, shortened: (§3)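 Enzyme 0.5 μM final, in PBS (ADAMTS4, neprilysin) or in 1 mg/mL mouse liver soluble proteome (MMP9). HxBP-Rh probe 0.5 μM final with 200 μM inhibitor or DMSO. Preincubated 30 min on ice, UV 365 nm 1 h on ice. Deglycosylated with PNGase F, then SDS-PAGE with fluorescence scanning. Activity given relative to DMSO control.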

[6] = target: T1, Matrix metalloproteinase-9; assay: Inhibition of human recombinant MMP9 at 200 uM by HxBP-Rh probe-based competitive activity based protein profiling assay in presence of 200 uM HxBP-alkyne; procedure, shortened: as §3
[7] = target: Neprilysin (Homo sapiens) (UniProt P08473); assay: Inhibition of human recombinant neprilysin at 200 uM by HxBP-Rh probe-based competitive activity based protein profiling assay in presence of 200 uM HxBP-alkyne; procedure, shortened: as §3
Neutrophil collagenase [8] = target: T2, Neutrophil collagenase (Homo sapiens, UniProt P22894); assay: Inhibition of human recombinant MMP8 at 200 uM by HxBPyne probe-based competitive activity based protein profiling assay in presence of 5 uM HxBpane competitor; procedure, shortened: as §1
[9] = target: 72 kDa type IV collagenase (Homo sapiens) (UniProt P08253); assay: Inhibition of human recombinant MMP2 at 200 uM by HxBPyne probe-based competitive activity based protein profiling assay in presence of 5 uM HxBpane competitor; procedure, shortened: as §1
[10] = target: A disintegrin and metalloproteinase with thrombospondin motifs 1 (Homo sapiens) (UniProt Q9UHI8); assay: Inhibition of human recombinant ADAMTS1 at 200 uM by HxBPyne probe-based competitive activity based protein profiling assay in presence of 5 uM HxBpane competitor; procedure, shortened: as §1
Neutrophil collagenase [11] = target: T2, Neutrophil collagenase; assay: Inhibition of human recombinant MMP8 by fluorogenic substrate assay; procedure, shortened: as §2
Target sequence in this assay (P22894 whole entry): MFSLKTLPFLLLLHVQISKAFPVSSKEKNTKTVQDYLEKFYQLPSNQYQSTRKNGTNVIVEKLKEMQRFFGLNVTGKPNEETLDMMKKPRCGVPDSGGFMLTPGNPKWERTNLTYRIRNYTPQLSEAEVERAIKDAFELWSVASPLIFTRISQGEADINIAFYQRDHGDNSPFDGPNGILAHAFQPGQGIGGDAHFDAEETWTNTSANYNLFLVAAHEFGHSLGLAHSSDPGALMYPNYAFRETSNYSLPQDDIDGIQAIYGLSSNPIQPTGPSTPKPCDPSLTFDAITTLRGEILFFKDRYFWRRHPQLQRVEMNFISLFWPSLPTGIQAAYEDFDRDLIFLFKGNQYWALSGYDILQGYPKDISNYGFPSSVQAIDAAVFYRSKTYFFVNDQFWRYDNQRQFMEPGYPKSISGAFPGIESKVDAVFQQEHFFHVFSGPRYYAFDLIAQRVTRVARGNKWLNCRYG

[12] = target: Matrix metalloproteinase-14 (Homo sapiens) (UniProt P50281); assay: Inhibition of human recombinant MMP14 at 200 uM by HxBPyne probe-based competitive activity based protein profiling assay in presence of 5 uM HxBpane competitor; procedure, shortened: as §1
[13] = target: Methionine aminopeptidase 2 (Homo sapiens) (UniProt P50579); assay: Inhibition of human recombinant METAP2 at 200 uM by HxBPyne probe-based competitive activity based protein profiling assay in presence of 200 uM HxBpane competitor
Procedure, shortened: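 Metalloprotease at 1.6 μM final in PBS, without liver proteome. HxBPyne probe cocktail 20 μM final, with inhibitor 200 μM or DMSO. Preincubated 30 min on ice, then irradiated 365 nm for 1 h on ice. Rhodamine-azide click chemistry, then SDS-PAGE and in-gel fluorescence scanning. Integrated band intensity expressed as % of DMSO control.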

[14] = target: Disintegrin and metalloproteinase domain-containing protein 10 (Homo sapiens) (UniProt O14672); assay: Inhibition of human recombinant ADAM10 at 200 uM by HxBPyne probe-based competitive activity based protein profiling assay in presence of 5 uM HxBpane competitor; procedure, shortened: as §1
[15] = target: Stromelysin-2 (Homo sapiens) (UniProt P09238); assay: Inhibition of human recombinant MMP10 at 200 uM by HxBPyne probe-based competitive activity based protein profiling assay in presence of 5 uM HxBpane competitor; procedure, shortened: as §1
[16] = target: Endoplasmic reticulum aminopeptidase 1 (Homo sapiens) (UniProt Q9NZ08); assay: Inhibition of human recombinant PILS-AP at 200 uM by HxBPyne probe-based competitive activity based protein profiling assay in presence of 5 uM HxBpane competitor; procedure, shortened: as §1

T1 sequence (P14780 whole entry): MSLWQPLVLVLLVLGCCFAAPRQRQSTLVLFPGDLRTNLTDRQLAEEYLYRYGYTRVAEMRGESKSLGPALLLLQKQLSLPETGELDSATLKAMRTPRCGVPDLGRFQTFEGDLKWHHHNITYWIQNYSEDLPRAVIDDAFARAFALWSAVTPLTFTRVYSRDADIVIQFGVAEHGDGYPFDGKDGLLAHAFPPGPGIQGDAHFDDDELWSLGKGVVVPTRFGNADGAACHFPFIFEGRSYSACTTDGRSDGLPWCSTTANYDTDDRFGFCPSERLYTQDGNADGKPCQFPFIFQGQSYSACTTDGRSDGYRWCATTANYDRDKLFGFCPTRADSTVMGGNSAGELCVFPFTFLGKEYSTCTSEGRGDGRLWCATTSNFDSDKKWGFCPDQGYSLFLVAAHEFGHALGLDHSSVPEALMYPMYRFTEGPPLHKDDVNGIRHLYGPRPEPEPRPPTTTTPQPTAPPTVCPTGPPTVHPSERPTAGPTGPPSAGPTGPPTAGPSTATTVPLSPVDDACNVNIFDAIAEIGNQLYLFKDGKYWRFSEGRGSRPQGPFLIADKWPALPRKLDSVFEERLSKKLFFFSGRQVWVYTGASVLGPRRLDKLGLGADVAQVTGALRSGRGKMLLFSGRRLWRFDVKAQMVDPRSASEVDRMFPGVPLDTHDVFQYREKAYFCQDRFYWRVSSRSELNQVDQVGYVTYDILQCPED
Matrix metalloproteinase-16 (Homo sapiens), sequence (P51512 whole entry): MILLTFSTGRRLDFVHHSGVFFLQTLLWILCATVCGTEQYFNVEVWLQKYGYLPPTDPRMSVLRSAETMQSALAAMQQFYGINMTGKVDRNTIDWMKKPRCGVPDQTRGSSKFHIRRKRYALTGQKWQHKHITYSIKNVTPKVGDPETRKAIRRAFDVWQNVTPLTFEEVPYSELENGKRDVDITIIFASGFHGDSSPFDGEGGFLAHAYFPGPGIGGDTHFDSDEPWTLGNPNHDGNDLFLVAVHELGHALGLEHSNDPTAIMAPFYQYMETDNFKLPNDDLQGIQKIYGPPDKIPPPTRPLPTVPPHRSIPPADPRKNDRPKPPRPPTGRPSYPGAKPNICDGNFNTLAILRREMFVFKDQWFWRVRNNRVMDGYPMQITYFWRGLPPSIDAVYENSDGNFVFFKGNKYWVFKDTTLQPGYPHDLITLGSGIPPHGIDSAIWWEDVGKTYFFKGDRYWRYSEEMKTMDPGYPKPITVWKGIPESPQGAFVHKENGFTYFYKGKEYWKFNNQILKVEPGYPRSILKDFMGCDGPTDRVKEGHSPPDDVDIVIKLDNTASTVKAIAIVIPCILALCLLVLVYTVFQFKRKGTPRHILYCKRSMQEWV
Disintegrin and metalloproteinase domain-containing protein 10 (Homo sapiens), sequence (O14672 whole entry, the tested form may be a part): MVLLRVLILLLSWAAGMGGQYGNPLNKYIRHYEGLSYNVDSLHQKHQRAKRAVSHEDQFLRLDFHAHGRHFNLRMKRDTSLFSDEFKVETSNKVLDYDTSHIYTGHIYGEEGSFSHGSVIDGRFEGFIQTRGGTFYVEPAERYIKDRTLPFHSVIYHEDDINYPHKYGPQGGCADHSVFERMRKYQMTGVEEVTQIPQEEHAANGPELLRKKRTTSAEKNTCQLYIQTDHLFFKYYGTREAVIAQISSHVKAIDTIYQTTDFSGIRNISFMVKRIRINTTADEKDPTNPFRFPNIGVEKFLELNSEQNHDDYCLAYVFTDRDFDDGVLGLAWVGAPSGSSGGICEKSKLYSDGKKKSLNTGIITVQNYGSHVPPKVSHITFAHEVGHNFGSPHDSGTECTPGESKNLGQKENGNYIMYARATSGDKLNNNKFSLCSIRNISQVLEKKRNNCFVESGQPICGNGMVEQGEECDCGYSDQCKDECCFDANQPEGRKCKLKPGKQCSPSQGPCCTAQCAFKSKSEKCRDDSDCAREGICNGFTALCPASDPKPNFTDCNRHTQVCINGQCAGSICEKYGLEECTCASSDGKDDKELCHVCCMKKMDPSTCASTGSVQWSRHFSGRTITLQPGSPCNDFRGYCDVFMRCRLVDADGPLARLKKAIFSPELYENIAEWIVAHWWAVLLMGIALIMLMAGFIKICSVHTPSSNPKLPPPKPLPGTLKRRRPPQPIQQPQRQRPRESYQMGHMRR
Methionine aminopeptidase 2 (Homo sapiens), sequence (P50579 2-478 limits assumed): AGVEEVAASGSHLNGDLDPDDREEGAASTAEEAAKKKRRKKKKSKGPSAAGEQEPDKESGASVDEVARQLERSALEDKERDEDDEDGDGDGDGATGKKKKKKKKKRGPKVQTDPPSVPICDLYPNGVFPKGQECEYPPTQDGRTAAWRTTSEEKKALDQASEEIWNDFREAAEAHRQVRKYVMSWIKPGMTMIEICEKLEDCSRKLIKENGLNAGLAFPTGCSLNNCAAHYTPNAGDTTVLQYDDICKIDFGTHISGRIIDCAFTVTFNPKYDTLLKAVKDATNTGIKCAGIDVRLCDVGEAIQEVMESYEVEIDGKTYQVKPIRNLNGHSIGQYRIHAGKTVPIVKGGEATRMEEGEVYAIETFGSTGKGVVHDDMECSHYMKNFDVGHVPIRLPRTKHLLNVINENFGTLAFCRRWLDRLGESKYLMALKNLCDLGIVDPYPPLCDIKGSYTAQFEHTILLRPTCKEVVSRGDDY
A disintegrin and metalloproteinase with thrombospondin motifs 4 (Homo sapiens), sequence (O75173 whole entry): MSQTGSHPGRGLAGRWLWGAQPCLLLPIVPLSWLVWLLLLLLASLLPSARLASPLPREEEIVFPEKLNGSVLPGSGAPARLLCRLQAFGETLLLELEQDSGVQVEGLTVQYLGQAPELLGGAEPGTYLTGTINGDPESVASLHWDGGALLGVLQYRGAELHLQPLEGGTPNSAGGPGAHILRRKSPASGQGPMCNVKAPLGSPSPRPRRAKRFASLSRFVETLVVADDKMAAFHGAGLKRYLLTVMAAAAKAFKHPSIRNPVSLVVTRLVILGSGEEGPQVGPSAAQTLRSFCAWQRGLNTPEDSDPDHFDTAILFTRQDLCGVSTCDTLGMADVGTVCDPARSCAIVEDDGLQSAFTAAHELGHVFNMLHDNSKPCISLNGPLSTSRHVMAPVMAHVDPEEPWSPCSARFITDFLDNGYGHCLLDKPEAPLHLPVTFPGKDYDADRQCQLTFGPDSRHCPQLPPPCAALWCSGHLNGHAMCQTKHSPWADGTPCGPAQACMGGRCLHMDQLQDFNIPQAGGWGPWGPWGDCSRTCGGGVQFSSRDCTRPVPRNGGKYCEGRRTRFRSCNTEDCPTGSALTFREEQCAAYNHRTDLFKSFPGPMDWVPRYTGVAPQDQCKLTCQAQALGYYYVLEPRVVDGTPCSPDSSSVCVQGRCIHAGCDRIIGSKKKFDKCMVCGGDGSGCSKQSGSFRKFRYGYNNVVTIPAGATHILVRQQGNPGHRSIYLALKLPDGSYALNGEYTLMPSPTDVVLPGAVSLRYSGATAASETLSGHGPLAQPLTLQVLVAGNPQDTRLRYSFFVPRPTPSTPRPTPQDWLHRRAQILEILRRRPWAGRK
72 kDa type IV collagenase (Homo sapiens), sequence (P08253 110-660 limits assumed): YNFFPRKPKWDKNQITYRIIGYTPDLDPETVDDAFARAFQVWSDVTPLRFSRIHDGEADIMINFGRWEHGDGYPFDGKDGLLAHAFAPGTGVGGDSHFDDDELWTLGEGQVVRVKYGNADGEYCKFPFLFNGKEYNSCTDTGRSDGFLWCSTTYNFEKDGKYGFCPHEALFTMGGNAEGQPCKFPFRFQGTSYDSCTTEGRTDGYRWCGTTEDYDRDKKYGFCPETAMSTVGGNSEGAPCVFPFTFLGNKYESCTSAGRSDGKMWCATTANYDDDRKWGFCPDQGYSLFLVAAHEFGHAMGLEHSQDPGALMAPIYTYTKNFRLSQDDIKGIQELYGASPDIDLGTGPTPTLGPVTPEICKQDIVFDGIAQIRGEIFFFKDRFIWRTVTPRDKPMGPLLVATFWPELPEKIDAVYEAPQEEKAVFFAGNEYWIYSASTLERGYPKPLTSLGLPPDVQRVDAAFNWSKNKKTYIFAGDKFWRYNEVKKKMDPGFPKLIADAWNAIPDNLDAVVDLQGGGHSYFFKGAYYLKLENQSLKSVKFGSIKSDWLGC
Stromelysin-1 (Homo sapiens), sequence (P08254 100-477 limits assumed): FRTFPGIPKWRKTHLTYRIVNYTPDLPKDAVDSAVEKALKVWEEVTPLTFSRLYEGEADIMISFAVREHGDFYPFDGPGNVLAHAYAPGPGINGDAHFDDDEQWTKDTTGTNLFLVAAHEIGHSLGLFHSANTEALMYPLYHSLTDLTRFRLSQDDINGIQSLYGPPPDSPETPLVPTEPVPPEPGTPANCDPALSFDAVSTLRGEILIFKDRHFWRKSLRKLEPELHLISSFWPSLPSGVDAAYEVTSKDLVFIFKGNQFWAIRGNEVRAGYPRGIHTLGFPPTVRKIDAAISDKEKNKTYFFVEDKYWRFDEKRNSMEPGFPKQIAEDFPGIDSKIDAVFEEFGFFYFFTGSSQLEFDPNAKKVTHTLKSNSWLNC

SMILES | Activity [1] | Activity [2] | Activity [3] | pIC50 [4] | Activity [5] | Activity [6] | Activity [7] | Activity (Neutrophil collagenase [8]) | Activity [9] | Activity [10] | pIC50 (Neutrophil collagenase [11]) | Activity [12] | Activity [13] | Activity [14] | Activity [15] | Activity [16]
Oc1nc(SCc2ccc(Cl)cc2)nc2c1CCC2 | inactive | inactive | inactive | < 4.00 | inactive | inactive | inactive | inactive | inactive | inactive | < 4.00 | inactive | inactive | inactive | inactive | inactive
COc1ccc(CSc2nc(C)cc(O)n2)cc1 | inactive | inactive | inactive | < 4.00 | inactive | inactive | inactive | inactive | inactive | inactive | < 4.00 | inactive | inactive | inactive | inactive | inactive
